MT1-MMP act inh = blocks activation of human MT1-MMP; HT1080 RFP-PRO-GFP cells, GFP/RFP ratio fluorescence, overnight; percent of plate control window, DMSO zero; 0.061% of 360,000 active; P50281; AID 651647; GFP/RFP ratio change, % at 20 µM;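 active = GFP/RFP ratio change of at least 30% with cell ATP level not reduced by more than half and red fluorescence within 50% of control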
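Read-out: GFP/RFP fluorescence ratio; Test system: RFP-PRO-GFP reporter HT1080 cells; Compound dosing: single-point 20 µM compound, 1% DMSO; Times: overnight compound exposure at 37 °C.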
SKN-1 block = C. elegans SKN-1 inhibition; C. elegans VP596 Pgst-4::GFP/RFP ratio, acrylamide-induced, 24 h; inhibition, % at 21.8 µM; 0.49% of 360,000 active;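 active = interference check ratio from 0.5 to 1.5 plus GFP to RFP signal ratio inhibition reaching or exceeding a fixed threshold, cut at about 30% in these data, passing the limit was not always enough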
NOD2 RIPK2 PPI = NOD2-RIPK2 protein interaction inhibition; O43353; CHO BLA complementation NOD2-RIPK2, CCF4 ratio; inhibition, % at 4.98 µM; 0.38% of 360,000 active; AID 624267; in the data active = inhibition above about 21%
TLR9-MyD88 block = inhibitors of human TLR9-MyD88 binding; CHO BLA complementation TLR9-MyD88, CCF4 FRET ratio; inhibition, % at 4.98 µM; 0.21% of 340,000 active; AID 504734; Q9NR96+Q99836;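 active = inhibition above the mean over all tested compounds plus 3 SD, cut at about 21% in these data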
TLR4 MyD88 comp = inhibitors of human TLR4-MyD88 binding. 0.18% of 200,000 active. HeLa CL3-4 TLR4/MyD88 BLA complementation, FRET ratio. O00206+Q99836. inhibition, % at 8.4 µM. AID 861; in the data active = inhibition above about 25%
TLR9-MyD88 conf = confirmation of human TLR9-MyD88 binding inhibitors. shares compounds with TLR9-MyD88 block. CHO TLR9/MyD88 BLA complementation, CCF4 FRET ratio. inhibition, % at 4.98 µM. 51% of 680 active;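 active = mean inhibition across three repeats above about 21% taken from the earlier screen, limit read from the data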;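 also: blue over green emission ratio reports constitutive TLR9 MyD88 association via BLA complementation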
BLA counter-1 = non-selective beta-lactamase inhibitors in TLR9-MyD88 counter-screen | inhibition, % at 4.98 µM | CHO-BLA cells, CCF4 FRET ratio, BLA reporter | AID 540251 | 7% of 680 active | shares compounds with TLR9-MyD88 block;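 active = mean inhibition above a 50% cutoff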;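 also: counterscreen of TLR9-MyD88 hits on CMV-driven BLA in CHO-K1 cells; higher means less blue over green ratio so more BLA blockade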
TLR9 CHO tox = counter-screen for TLR9-MyD88 inhibitors: cytotoxicity in CHO cells. luminescence. inhibition, % at 4.98 µM. 39% of 680 active. shares compounds with TLR9-MyD88 block. AID 588336; in the data active = inhibition above about 11%
NOD2-RIPK2 conf = confirmation of human NOD2-RIPK2 interaction inhibitors; shares compounds with NOD2 RIPK2 PPI; CHO cells, NOD2-RIPK2 BLA complementation, CCF4 FRET; inhibition, % at 4.98 µM; 70% of 1,200 active;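 active = mean inhibition across replicates above a set limit taken from the earlier primary screen, cut at about 21% in these data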
BLA counter-2 = counter-screen for NOD2-RIPK2 interaction inhibitors: BLA reporter; shares compounds with NOD2 RIPK2 PPI; CHO BLA reporter, CCF4 FRET ratio, counterscreen; inhibition, % at 4.98 µM; 57% of 1,200 active; AID 624371;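 active = mean inhibition above the low-control mean inhibition plus three low-control SD, cut at about 11% in these data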
Of the large screens only hits and unclear results are named; the others gave an inactive call (follow-up assays come after a bar, where shown). Only some compounds are listed: those with a hit (about 0.99% of all), similar ones and a draw of the others.

CN1CCN(CC(O)COc2ccc(OCC(O)CN3CCN(C)CC3)cc2)CC1 (stereo not drawn)	none
CC(C)CN(C(=O)c1cccc(S(=O)(=O)N2CCN(Cc3ccccc3)CC2)c1)C1CCS(=O)(=O)C1 (stereo not drawn)	none (no result: TLR4 MyD88 comp)
O=Nc1c(O)n(Cc2ccc(Cl)c(Cl)c2)c2ccccc12	NOD2 RIPK2 PPI 34, TLR9-MyD88 block 28 | TLR9-MyD88 conf inactive | BLA counter-1 inactive | TLR9 CHO tox 17 | NOD2-RIPK2 conf 56 | BLA counter-2 42
O=C(NCCN1C(=O)S/C(=C\c2ccc(Cl)c([N+](=O)[O-])c2)C1=O)C1=COCCO1	NOD2 RIPK2 PPI 39, TLR9-MyD88 block 24 (no result: TLR4 MyD88 comp) | TLR9-MyD88 conf inactive | BLA counter-1 inactive | TLR9 CHO tox inactive | NOD2-RIPK2 conf 63 | BLA counter-2 inactive
COCCCN(Cc1cccs1)S(=O)(=O)c1csc(C(N)=O)c1	none (no result: TLR4 MyD88 comp)
CCCC(=O)NCCc1cc2cc(C)c(C)cc2[nH]c1=O	none
Cc1cc(C)c2nc3sc(C(=O)N4CCOCC4)c(N)c3cc2c1	none (no result: TLR4 MyD88 comp)
Oc1c(Cl)cc(Cl)cc1/C=N/NC(=S)NC1CC2C=CC1C2 (stereo not drawn)	NOD2 RIPK2 PPI 49, TLR9-MyD88 block 24 (no result: TLR4 MyD88 comp) | TLR9-MyD88 conf 24 | BLA counter-1 inactive | TLR9 CHO tox 17 | NOD2-RIPK2 conf 43 | BLA counter-2 62
O=C(Nc1cccc(Cl)c1)c1ccc2sc([C@H]3C[C@H](O)[C@@H](CO)O3)nc2c1	none (no result: TLR9-MyD88 block, TLR4 MyD88 comp)
CCCCCC(=O)N=Nc1c(O)[nH]c2ccc([N+](=O)[O-])cc12	NOD2 RIPK2 PPI active, TLR9-MyD88 block 23 | TLR9-MyD88 conf inactive | BLA counter-1 inactive | TLR9 CHO tox inactive | NOD2-RIPK2 conf inactive | BLA counter-2 inactive
CCc1nnc(NS(=O)(=O)c2ccc(NS(=O)(=O)c3ccccc3[N+](=O)[O-])cc2)s1	none (no result: TLR4 MyD88 comp)
Cc1ccccc1C(=O)OCC(=O)NCC1COc2ccccc2O1 (stereo not drawn)	none (no result: TLR4 MyD88 comp)
COc1ccc(OC)c(/C=C/C(=O)N2C(=O)c3cccc(N)c3C2=O)c1	NOD2 RIPK2 PPI 21, TLR9-MyD88 block 22 | TLR9-MyD88 conf inactive | BLA counter-1 inactive | TLR9 CHO tox 19 | NOD2-RIPK2 conf 39 | BLA counter-2 38
O=c1c(Cl)c(Cl)cnn1-c1ccccc1	NOD2 RIPK2 PPI 23, TLR9-MyD88 block 24 | TLR9-MyD88 conf 21 | BLA counter-1 inactive | TLR9 CHO tox 98 | NOD2-RIPK2 conf 35 | BLA counter-2 inactive
CCN(CC(=O)Nc1ccc(NC(C)=O)cc1)C(=O)CC1OC(=O)c2ccccc21 (stereo not drawn)	none (no result: TLR4 MyD88 comp)
CCNC(=S)N=Nc1c(O)n(Cc2ccc(Cl)cc2)c2ccccc12	none
NC(=O)c1ccc2c(=O)n3c(-c4cccs4)csc3nc2c1	none (no result: TLR4 MyD88 comp)
COc1ccc(/C=N/c2oc(C)c(C)c2C#N)c(OC)c1	none
N#Cc1ccc(-c2csc(-c3ccno3)n2)cc1	none (no result: TLR9-MyD88 block, TLR4 MyD88 comp)
CCn1nc(C(=O)NCc2nnc3ccccn23)c2ccccc2c1=O	none (no result: TLR4 MyD88 comp)
COc1ccc(C[C@@H]2OC3(C=CC(=O)C=C3)O[C@H]2Cc2ccc(OC)cc2)cc1	NOD2 RIPK2 PPI 92, TLR9-MyD88 block 39 (no result: TLR4 MyD88 comp) | TLR9-MyD88 conf 44 | BLA counter-1 inactive | TLR9 CHO tox 98 | NOD2-RIPK2 conf 93 | BLA counter-2 38
COc1ccc(NC(=O)/C(Cl)=C(/Cl)S(=O)(=O)Cc2ccccc2)cn1	NOD2 RIPK2 PPI 56, TLR9-MyD88 block 28 | TLR9-MyD88 conf 21 | BLA counter-1 inactive | TLR9 CHO tox 99 | NOD2-RIPK2 conf 68 | BLA counter-2 23
CCc1cccc2cc3c(N)c(C(=O)Nc4ccc(S(=O)(=O)N5CCCC5)cc4)sc3nc12	NOD2 RIPK2 PPI 33, TLR9-MyD88 block 30 | TLR9-MyD88 conf inactive | BLA counter-1 inactive | TLR9 CHO tox 29 | NOD2-RIPK2 conf 42 | BLA counter-2 51
CCNC(=S)NNC(=O)c1cc(-c2cccc(OCC)c2)nc2ccccc12	none
O=C1C=CC2(C=C1)O[C@H](Cc1ccccc1)[C@@H](Cc1ccccc1)O2	NOD2 RIPK2 PPI 89, TLR9-MyD88 block 26 (no result: TLR4 MyD88 comp) | TLR9-MyD88 conf 39 | BLA counter-1 inactive | TLR9 CHO tox 99 | NOD2-RIPK2 conf 91 | BLA counter-2 29
Nc1ccc2nc(-c3ccccc3)c(-c3ccccc3)nc2c1	NOD2 RIPK2 PPI 44, TLR9-MyD88 block 38 (no result: TLR4 MyD88 comp) | TLR9-MyD88 conf 33 | BLA counter-1 inactive | TLR9 CHO tox inactive | NOD2-RIPK2 conf 60 | BLA counter-2 68
CCc1cc2c(=O)nc3n(c2s1)Cc1ccccc1/C3=C(/O)c1ccc(F)cc1	NOD2 RIPK2 PPI 23, TLR9-MyD88 block 23 | TLR9-MyD88 conf inactive | BLA counter-1 inactive | TLR9 CHO tox inactive | NOD2-RIPK2 conf inactive | BLA counter-2 inactive
O=C1C(SCCO)=C(SCCO)C(=O)c2ccccc21	NOD2 RIPK2 PPI 84, TLR9-MyD88 block 64 (no result: TLR4 MyD88 comp) | TLR9-MyD88 conf 84 | BLA counter-1 inactive | TLR9 CHO tox 99 | NOD2-RIPK2 conf 92 | BLA counter-2 34
COc1cccc(CNC(=O)c2ccc(S(=O)(=O)N3CCCCC3)cc2)c1	none (no result: TLR4 MyD88 comp)
Cc1ccc(C)n1-c1ccc(C(=O)N/N=C/c2ccncc2)cc1	none
CC(=O)c1ccc(Nc2ccc([N+](=O)[O-])c3nonc23)cc1	none (no result: TLR4 MyD88 comp)
O=c1oc2c(O)cccc2cc1-c1nc2ccccc2[nH]1	NOD2 RIPK2 PPI 58, TLR9-MyD88 block 54 (no result: TLR4 MyD88 comp) | TLR9-MyD88 conf 45 | BLA counter-1 54 | TLR9 CHO tox inactive | NOD2-RIPK2 conf 73 | BLA counter-2 79
O=C1C(C2=NC(c3ccccn3)C3C(=O)N(c4ccccc4)C(=O)C23)=C(O)c2ccccc21 (stereo not drawn)	none (no result: TLR4 MyD88 comp)
COc1ccc(C2(C)NC(=O)N(CC(=O)NC3CCCC3)C2=O)cc1OC (stereo not drawn)	none (no result: TLR4 MyD88 comp)
Cc1nc(C)c(C(=O)OCC(=O)NCCc2ccc(F)cc2)s1	none (no result: TLR4 MyD88 comp)
CC(=O)Oc1c(-c2ccc(Br)o2)oc2ccccc2c1=O	NOD2 RIPK2 PPI 25, TLR9-MyD88 block 27 (no result: TLR4 MyD88 comp) | TLR9-MyD88 conf inactive | BLA counter-1 inactive | TLR9 CHO tox inactive | NOD2-RIPK2 conf 35 | BLA counter-2 34
Nc1ccc2nc(-c3ccccc3)cnc2c1	NOD2 RIPK2 PPI 44, TLR9-MyD88 block 39 (no result: TLR4 MyD88 comp) | TLR9-MyD88 conf 30 | BLA counter-1 inactive | TLR9 CHO tox inactive | NOD2-RIPK2 conf 57 | BLA counter-2 63

High-throughput results (PubChem)
